An excerpt weighted towards active compounds, which were near 2.3% of everything screened.
TAAR1 antagonist – human TAAR1 antagonism; AID 624466; CHO RD-HGA16 TAAR1, Fluo-8 calcium fluorescence, antagonist; Q96RJ0; 1.5% of 360,000 active; inhibition, % at 3 µM;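 active = inhibition above a per-plate cutoff, the mean inhibition of test compounds on that plate plus 3 SD, cut at about 49% in these data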;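 note: 0% = DMSO plus EC80 beta-PEA response and 100% = DMSO alone without agonist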
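Material: RD-HGA16 CHO cells with stable hTAAR1 and Gα16; Dosing: single nominal final test compound concentration of 3 µM; Schedule: seeding 17-24 h prior, 75-min 37 °C, 30-min RT dye loading; Detection: kinetic Fluo-8 calcium fluorescence measurement; Measure: % inhibition from peak post-agonist over basal fluorescence ratio; Benchmarks: vehicle and agonist controls.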
V1aR counter – counter-screen for oxytocin receptor agonists: human V1a receptor agonists | activation, % at 3 µM | CHO-V1R cells, Fluo-8 calcium fluorescence, agonist mode; 0% DMSO, 100% 3 nM vasopressin | 0.25% of 320,000 active | AID 2797 | P37288;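 active = activation above the mean activation of all tested compounds plus 3 SD, per screening run, cut at about 20% in these data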;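 note: signal is peak over basal fluorescence ratio across a 100 second FLIPR read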
Target sequence (P37288 whole entry, looked up): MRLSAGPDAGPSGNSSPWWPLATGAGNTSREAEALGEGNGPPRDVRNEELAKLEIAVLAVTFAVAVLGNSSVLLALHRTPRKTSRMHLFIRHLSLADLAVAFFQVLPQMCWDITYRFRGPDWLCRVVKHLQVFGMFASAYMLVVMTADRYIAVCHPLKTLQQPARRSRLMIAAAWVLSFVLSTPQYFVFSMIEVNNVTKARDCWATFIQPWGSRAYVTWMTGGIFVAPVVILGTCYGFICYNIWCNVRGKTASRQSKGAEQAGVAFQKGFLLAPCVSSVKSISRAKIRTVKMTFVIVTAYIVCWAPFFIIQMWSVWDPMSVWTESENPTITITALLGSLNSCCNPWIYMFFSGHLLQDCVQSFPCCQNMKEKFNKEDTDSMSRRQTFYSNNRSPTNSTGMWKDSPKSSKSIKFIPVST
TAAR1 agonist – human TAAR1 agonism; Q96RJ0; CHO RD-HGA16 TAAR1, Fluo-8 calcium fluorescence; vehicle wells 0%, saturating PEA agonist 100%; activation, % at 3 µM; 0.99% of 360,000 active; AID 624467;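 active = activation above the mean activation of all test compounds in the run plus 3 SD, cut at about 38% in these data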
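Test system: RD-HGA16 (CHO) cells co-expressing Gα16 and hTAAR1 | Doses: Single dose, 3 µM | Schedule: 17-24 h seeding, 75 min 37 °C dye, 30 min RT | Evaluation: % activation from peak over basal fluorescence ratio, DMSO-to-PEA scaled | Technique: Kinetic Fluo-8 calcium fluorescence | Benchmarks: Low control DMSO, high control PEA (EC100)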
OXTR ag – agonists of human oxytocin receptor. activation, % at 3 µM. AID 2435. 0.32% of 320,000 active. CHO-OTR cells, Fluo-8 calcium fluorescence; normalized: DMSO 0%, oxytocin 100%;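 active = activation above the mean of all tested compounds plus 3 SD, cutoff set per screening run, cut at about 20% in these data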;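 note: peak over basal fluorescence ratio from a 100 s FLIPR kinetic read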
Target sequence (P30559 whole entry, looked up): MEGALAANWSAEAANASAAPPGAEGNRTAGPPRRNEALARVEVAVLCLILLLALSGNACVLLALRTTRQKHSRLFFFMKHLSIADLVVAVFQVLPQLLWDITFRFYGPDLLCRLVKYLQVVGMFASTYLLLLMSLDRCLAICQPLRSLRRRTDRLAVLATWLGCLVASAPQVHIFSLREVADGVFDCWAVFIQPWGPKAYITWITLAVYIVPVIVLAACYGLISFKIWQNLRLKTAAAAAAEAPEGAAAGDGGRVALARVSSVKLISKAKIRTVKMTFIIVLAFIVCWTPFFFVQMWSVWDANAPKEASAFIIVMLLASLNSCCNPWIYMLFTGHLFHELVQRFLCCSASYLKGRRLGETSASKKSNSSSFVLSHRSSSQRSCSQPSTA
OXTR potentiate – potentiates the human oxytocin receptor response | P30559 | CHO-OTR cells, Fluo-8 calcium fluorescence, potentiator mode; 0% = oxytocin EC15, 100% = EC100 | activation, % at 3 µM | 0.061% of 320,000 active;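 active = activation above that plate's cutoff, the mean activation of tested compounds plus 3 SD, cut at about 6.6% in these data, passing the limit was not always enough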;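 note: 100% uses oxytocin at 75 nM as the full agonist control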
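assay system = CHO-OTR cells, human receptor | schedule = compound 6 min at room temperature before oxytocin, 100 s read | detection = Fluo-8 intracellular calcium fluorescence, ex 470-495, em 515-575 nm | evaluation = normalized max/min fluorescence ratio, % activation | control set = EC15 oxytocin alone as 0%, 75 nM oxytocin (EC100) as 100%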
TAAR1 ag conf – human TAAR1 agonism, confirmed; shares compounds with TAAR1 agonist; CHO RD-HGA16 TAAR1, Fluo-8 calcium fluorescence; scaled: DMSO 0%, maximal phenethylamine 100%; activation, % at 3 µM; 82% of 2,400 active;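 active = activation above a cutoff set at the run's mean compound activation plus 3 SD, cut at about 39% in these data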
Ga16 ag counter – nonselective agonist in parental cells, TAAR1 agonist counter-screen; shares compounds with TAAR1 agonist; CHO-Ga16 parental, Fluo-8 calcium fluorescence; normalized to maximal ATP response, DMSO zero; activation, % at 3 µM; 50% of 2,400 active;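 active = activation above the run cutoff, the mean activation over all tested wells plus 3 SD, cut at about 12% in these data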;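 note: 0% = DMSO wells and 100% = maximal ATP response on the peak over basal ratio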
TAAR1 desens – human TAAR1 agonist that also desensitizes the receptor | 46% of 2,400 active | shares compounds with TAAR1 agonist | inhibition, % at 3 µM | AID 651951 | CHO RD-HGA16 hTAAR1, Fluo-8 calcium, beta-PEA response inhibition;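 active = inhibition above the run cutoff, the mean inhibition of all test compounds plus 3 SD, cut at about 49% in these data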;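 note: beta-PEA stimulus applied at its EC80; loss of beta-PEA calcium signal after compound pretreatment read as receptor desensitization; 0% = DMSO with beta-PEA at EC80 and 100% = DMSO alone without agonist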
Ga16 antag count – nonselective Ga16 antagonist in TAAR1 agonist counter-screen. shares compounds with TAAR1 agonist. CHO-Ga16 ATP-induced calcium, Fluo-8 fluorescence. inhibition, % at 3 µM. 39% of 2,400 active;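 active = inhibition above the plate's mean compound inhibition plus 3 SD, computed per plate, cut at about 22% in these data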;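 note: 0% = EC80 ATP with DMSO and 100% = DMSO wells without ATP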
* marks the source's active call; other numbers are inactive results; · = not tested or not shown; ! = not active in a repeat.

SMILES	TAAR1 antagonist	V1aR counter	TAAR1 agonist	OXTR ag	OXTR potentiate	TAAR1 ag conf	Ga16 ag counter	TAAR1 desens	Ga16 antag count
Cc1ccc(C(c2sc3ncnn3c2O)N2CCCCC2)cc1 (stereo not given)	-16.2	-0.5	-0.7	-0.5	-4.0	·	·	·	·
CCN(CC(=O)Nc1cc(Cl)ccc1Cl)C(=O)c1ccc(-n2cccn2)cc1	-3.3	1.8	5.3	-1.0	-7.7	·	·	·	·
COc1cc(N=c2ssnc2Cl)c(OC)cc1Cl	29.0	5.2	58.6*	-0.4	-1.8	49.1*	38.1*	33.6	32.8*
CC(Oc1ccc(Cl)cc1)C(=O)Nc1ccc(S(=O)(=O)N2CCOCC2)cc1 (stereo not given)	47.9	27.6*	110.5*	30.4*	-15.5	114.3*	72.2*	74.8*	42.2*
Cc1ccc(SCc2nc(-c3ccncc3)no2)cc1	-4.4	3.5	52.2*	4.9	-13.6	9.0	3.5	5.9	7.2
CCCCN1C(=O)/C(=C/C=C2\SCCN2C)SC1=S	28.2	·	71.5*	·	·	50.0*	34.2*	40.0	44.8*
CCOc1ccc(N/C(N)=N/c2nc(C)cc(C)n2)cc1	97.1*	9.5	70.2*	7.1	-24.2	50.8*	38.7*	93.1*	80.7*
CCCc1c(Cc2cccc(F)c2)ncn1CCc1ccccc1OC	35.2	·	50.4*	·	·	78.5*	13.5*	61.1*	20.0
C/C(=N\NC(=O)CN(c1ccccc1)S(C)(=O)=O)c1ccccc1O	12.4	0.9	2.7	1.9	-0.7	·	·	·	·
COc1ccc(-c2csc(C(O)c3ccc(OC)cc3)n2)cc1 (stereo not given)	29.1	·	27.0	·	·	·	·	·	·
CC1CC1c1ccc(/C=C(\C#N)C(=O)Nc2ccccc2Cl)o1 (stereo not given)	1.7	0.7	1.6	-0.6	-6.9	·	·	·	·
COc1ccc(NC(=O)CN(C)C(=O)c2cc(-c3ccco3)nc3ccccc23)cc1	36.2	-0.4	13.2	-1.4	-3.4	·	·	·	·
COc1ccc(N2CCN(Cc3nc(-c4ccc(Cl)cc4Cl)no3)CC2)cc1	5.1	0.8	-1.2	-0.8	-2.2	·	·	·	·
COC(=O)c1cc2c(C)cc3ccc(C)cn3c-2c1C(=O)OC	-5.3	0.9	3.7	0.4	-14.4	·	·	·	·
Cc1ccc(-c2c(C(=O)N/N=C/c3ccc(OC(C)C)cc3)nnn2-c2nonc2N)cc1	70.2*	36.6*	130.5*	30.5*	2.9	124.7*	94.3*	57.2*	45.6*
COc1ccccc1C(O)(c1ccccc1)c1ccccc1OC	5.4	·	0.0	·	·	·	·	·	·
O=S(=O)(Nc1ccc(S(=O)(=O)Nc2cccc3ccccc23)cc1)c1ccccc1	12.4	6.4	41.3*	5.0	-21.2	40.5*	11.3	23.6	16.5
Cc1nc(N)c2c(Cc3cccc4ccccc34)nn(C(C)(C)C)c2n1	-21.6	6.7	47.3*	0.1	-14.1	41.0*	6.6	-12.9	-13.6
Cn1c(C(=O)N2CCN(c3ccc(Cl)cc3)CC2)cc2c(=O)[nH]c3ccccc3c21	10.8	4.5	18.4	1.0	-23.6	·	·	·	·
O=C(NCCCN1CCCC1)c1ccc2c(c1)N(Cc1ccccc1)CCS2	-9.3	-0.4	6.0	1.0	-0.5	·	·	·	·
CN(C)CCNC(=O)c1ccc(CS(=O)(=O)c2c(Cl)cccc2Cl)o1	3.8	0.3	0.1	0.2	0.9	·	·	·	·
O=C(NCc1ccncc1)C(=O)N/N=C/c1ccc(OCc2ccccc2)cc1	-10.0	-1.0	5.5	-1.3	1.1	·	·	·	·
Cc1ccccc1OCCC(=O)Nc1cc(S(=O)(=O)N2CCCCC2)ccc1N1CCN(C)CC1	49.3*	·	89.6*	·	·	105.4*	73.4*	78.4*	58.8*
Cc1sc2ccc3sccc3c2[n+]1C	12.9	0.5	48.1*	0.9	3.2	13.9	7.7	11.2	10.3
COc1ccccc1NS(=O)(=O)c1cc(NC(=O)c2cccs2)ccc1N1CCOCC1	44.0	1.0	5.0	1.8	-5.3	·	·	·	·
SMILES	TAAR1 antagonist	V1aR counter	TAAR1 agonist	OXTR ag	OXTR potentiate	TAAR1 ag conf	Ga16 ag counter	TAAR1 desens	Ga16 antag count
COc1cccc(-c2nc(CS(=O)(=O)CC(=O)NCCc3ccccc3)c(C)o2)c1	29.2	3.6	70.8*	2.4	-3.6	94.0*	20.7*	67.3*	12.2
COc1ccc(CNC(=O)C2CCN(S(=O)(=O)c3cc(OC)ccc3OC)CC2)cc1	1.6	3.4	1.1	0.4	-3.8	·	·	·	·
CC(C)(C)OC(=O)N[C@@H](COCc1ccccc1)C(=O)N[C@@H](CO)[C@H](O)[C@@H]1C[C@@H]1C(=O)N1CCCC1	3.0	1.9	4.2	0.5	-1.1	·	·	·	·
COc1cc(NC(=S)N2CCc3ccccc3C2)cc(OC)c1	7.0	2.1	49.4*	-1.0	-8.2	61.9*	0.6	21.7	8.8
CCN1CCN(C(c2ccc(C(F)(F)F)cc2)c2ccc3cccnc3c2O)CC1 (stereo not given)	-3.4	2.1	29.2	4.7	-5.3	·	·	·	·
Cc1cccc(N2C(=O)C(O)=C(C(=O)c3cccs3)C2c2ccc(C(C)C)cc2)n1 (stereo not given)	26.5	32.6*	69.4*	32.6*	-14.5	79.6*	67.2*	50.7*	33.4*
O=C(/C=C/c1ccc(Cl)cc1Cl)NC(=S)Nc1ccc(CN2CCOCC2)cc1	-6.2	2.0	0.9	-0.4	5.4	·	·	·	·
COc1cc(/C=C(\C#N)c2nc3ccc(C)cc3[nH]2)c([N+](=O)[O-])cc1OC	6.5	-1.2	47.2*	4.7	-4.6	33.3	30.3*	-2.2	9.8
Cn1c(SCC(=O)NC2CCCCC2)nnc1-c1cc2cc(Cl)ccc2o1	0.1	-1.0	-1.4	-2.4	-6.3	·	·	·	·
O=C(CNC(=O)c1ccc(F)cc1)N/N=C/c1cc(Br)ccc1OCc1ccccc1	27.8	-0.4	14.3	-1.0	-7.3	·	·	·	·
COC(=O)c1c(-n2c(C)cc(C=O)c2C)sc2c1CCCC2	72.2*	-1.1	40.7*	-1.7	2.8	-3.9	0.5	0.4	3.1
CCc1ccc(/C=N/NC(=O)c2nnn(-c3nonc3N)c2C(C)C)cc1	80.2*	47.4*	132.9*	55.3*	-5.9	133.6*	101.3*	96.1*	59.2*
CCN(CC)S(=O)(=O)c1ccc2c(c1)c(=O)c(C(=O)N1CCOCC1)cn2C	-2.6	0.7	9.8	0.1	2.8	·	·	·	·

Screens as filed in PubChem.
